{"source": "paper PMC7236545", "about": "(Journal of the American Chemical Society, 2020)", "system": "HCT116 (wild-type APC) cells", "assay": "Cell viability / toxicity in HCT116", "type": "cell-based", "details": "Homo sapiens, HCT-116, read-out: IC50 (viability / growth inhibition)", "summary_of_the_method": "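Dose-response toxicity assay of test compound on human HCT116 (APC wild-type) cells. Cells are kept in low-serum medium (0.2% FBS with growth factors), not fully defined medium. IC50 is the concentration that reduces cell viability by 50%.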", "note": "pIC50: −log10 of the molar value."}
{"compound": "CC[C@H](C)C(=O)O[C@H]1CCC=C2C=C[C@H](C)[C@H](CC[C@@H](O)C[C@@H](O)CC(=O)O)[C@H]21", "note": "[Compactin, compactin]", "values": [{"measurement": "pIC50", "result": "~4.73"}]}
